Each block holds one compound with its values, some of them ahead of it. The source made the active and inactive calls. The calls are words filed in the database; no cut-off is given here.
Tests used:
[1] = molecular target: T1, Toll-like receptor 9 (Homo sapiens) (UniProt Q9NR96); assay: Inhibition of human TLR9 expressed in HEK293 cells assessed as reduction in ODN-2006-induced NFkappaB production at 3 to 5 uM incubated for 16 hrs by quanti-blue SEAP assay; format: cell-based
T1 sequence (whole entry): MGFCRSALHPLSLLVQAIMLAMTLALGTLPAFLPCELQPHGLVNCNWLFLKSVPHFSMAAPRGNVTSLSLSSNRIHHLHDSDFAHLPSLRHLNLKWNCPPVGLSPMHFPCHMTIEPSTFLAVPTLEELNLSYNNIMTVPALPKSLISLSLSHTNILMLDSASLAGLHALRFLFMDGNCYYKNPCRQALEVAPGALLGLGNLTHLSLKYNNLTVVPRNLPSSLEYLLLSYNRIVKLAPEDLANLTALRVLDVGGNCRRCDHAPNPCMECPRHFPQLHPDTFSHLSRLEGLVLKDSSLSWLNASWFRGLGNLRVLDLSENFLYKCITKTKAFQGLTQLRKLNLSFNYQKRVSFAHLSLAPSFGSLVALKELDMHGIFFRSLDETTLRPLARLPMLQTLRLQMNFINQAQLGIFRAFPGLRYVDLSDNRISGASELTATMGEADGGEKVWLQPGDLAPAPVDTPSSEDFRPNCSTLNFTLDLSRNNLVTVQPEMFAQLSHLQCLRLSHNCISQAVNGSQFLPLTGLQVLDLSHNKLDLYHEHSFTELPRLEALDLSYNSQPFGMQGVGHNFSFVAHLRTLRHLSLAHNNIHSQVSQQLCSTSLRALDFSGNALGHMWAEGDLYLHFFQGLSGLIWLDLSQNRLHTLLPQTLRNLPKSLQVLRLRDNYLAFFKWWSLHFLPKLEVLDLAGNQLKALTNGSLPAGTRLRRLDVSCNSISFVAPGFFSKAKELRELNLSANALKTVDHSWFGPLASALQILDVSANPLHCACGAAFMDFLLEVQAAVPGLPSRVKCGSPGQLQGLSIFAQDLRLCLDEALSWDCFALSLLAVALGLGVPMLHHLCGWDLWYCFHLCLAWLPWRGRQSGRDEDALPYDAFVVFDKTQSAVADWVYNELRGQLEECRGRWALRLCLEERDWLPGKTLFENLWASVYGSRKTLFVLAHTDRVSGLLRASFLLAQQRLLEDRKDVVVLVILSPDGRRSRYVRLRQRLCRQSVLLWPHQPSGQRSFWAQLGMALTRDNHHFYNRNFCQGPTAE
Procedure, shortened: (§1)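 Selectivity panel in stably transfected HEK 293-Blue cells, each overexpressing one human TLR with an inducible SEAP reporter. Agonists: Pam3CSK4 (TLR1/2), Pam2CSK4 (TLR2/6), poly(I:C) (TLR3), LPS (TLR4), R848 (TLR7/8), ODN 2006 (TLR9). Cells were exposed to compound for 16 h. Activity = (raw − untreated)/(ligand + solvent − untreated), with ligand + solvent set as 100%.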

[2] = molecular target: T2, Toll-like receptor 7 (Homo sapiens) (UniProt Q9NYK1); assay: Inhibition of human TLR7 expressed in HEK293 cells assessed as reduction in resiquimod-induced NFkappaB production at 5 to 20 uM incubated for 16 hrs by quanti-blue SEAP assay; format: cell-based; procedure, shortened: as §1
T2 sequence (whole entry): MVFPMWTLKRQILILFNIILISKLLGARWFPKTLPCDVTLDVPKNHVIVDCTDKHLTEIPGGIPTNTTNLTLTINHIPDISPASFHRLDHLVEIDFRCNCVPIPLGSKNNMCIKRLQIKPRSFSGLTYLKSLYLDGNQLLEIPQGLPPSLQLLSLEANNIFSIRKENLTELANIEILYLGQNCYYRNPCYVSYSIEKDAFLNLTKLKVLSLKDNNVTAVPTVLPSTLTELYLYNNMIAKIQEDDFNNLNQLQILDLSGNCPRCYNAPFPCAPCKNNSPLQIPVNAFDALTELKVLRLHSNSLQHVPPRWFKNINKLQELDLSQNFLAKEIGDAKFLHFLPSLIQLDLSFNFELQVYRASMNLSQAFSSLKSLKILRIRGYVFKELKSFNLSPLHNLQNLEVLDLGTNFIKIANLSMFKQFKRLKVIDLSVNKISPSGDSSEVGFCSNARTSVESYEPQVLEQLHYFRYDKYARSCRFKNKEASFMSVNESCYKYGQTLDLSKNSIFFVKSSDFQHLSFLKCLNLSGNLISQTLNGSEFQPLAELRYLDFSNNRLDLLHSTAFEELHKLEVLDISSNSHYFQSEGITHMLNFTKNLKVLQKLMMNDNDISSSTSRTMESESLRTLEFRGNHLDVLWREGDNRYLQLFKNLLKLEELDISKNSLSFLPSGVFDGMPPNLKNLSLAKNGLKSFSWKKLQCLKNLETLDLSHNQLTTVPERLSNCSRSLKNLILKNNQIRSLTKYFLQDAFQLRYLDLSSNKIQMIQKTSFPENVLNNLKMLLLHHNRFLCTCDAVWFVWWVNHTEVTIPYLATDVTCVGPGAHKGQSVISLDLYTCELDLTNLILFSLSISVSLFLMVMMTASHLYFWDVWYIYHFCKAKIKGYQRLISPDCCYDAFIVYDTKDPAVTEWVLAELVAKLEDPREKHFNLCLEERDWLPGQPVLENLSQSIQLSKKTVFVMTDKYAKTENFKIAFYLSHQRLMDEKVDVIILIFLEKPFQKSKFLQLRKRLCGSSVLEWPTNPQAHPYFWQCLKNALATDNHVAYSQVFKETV

THP-1 = assay: Inhibition of IFN mediated immune response in human THP1 cells assessed as inhibition of G3-YSD-induced cGAS signalling pathway at 20 uM incubated for 16 hrs by luciferase assay; format: functional, cell-based
Procedure, shortened: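 THP1-Dual monocytes carrying Lucia luciferase and SEAP reporters were stimulated with 3p-hpRNA (RIG-I agonist) or Y-form dsDNA G3-YSD (cGAS agonist), with or without compound. Secreted Lucia luciferase luminescence was measured as the type I IFN read-out. Mean ± s.d., n = 3 independent experiments.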

- inhibition [1]: Active
SMILES: O=C(Nc1ccc(Oc2cc(C(F)(F)F)cc(C(F)(F)F)c2)cc1)c1c(F)cccc1Cl

- inhibition [2]: Active
SMILES: O=C(Nc1ccc(Oc2cncc(C(F)(F)F)c2)cc1)c1c(F)cccc1Cl

SMILES: O=[N+]([O-])c1c(I)cccc1Oc1ccc(-c2nnco2)cc1
- inhibition (THP-1): Active

— ChEMBL document CHEMBL4354819, “Discovery of Novel Small Molecule Dual Inhibitors Targeting Toll-Like Receptors 7 and 8” (J Med Chem, 2019)
